T cell HTS – modulators of CD8 T cell-vesicle binding, primary screen, mouse 2C CD8+ T cells, flow cytometry | response (vesicle binding), % at 7 µM | AID 2052, 2009 | actives 0.068% (n = 330,000) | 2C CD8+ T cell-vesicle binding; stronger effect = lower value;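 active means response, share of CD8 T cells binding vesicles, and their 90th percentile fluorescence all below set limits, cut at about 80% in these data, passing the limit was not always enough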;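 further: values below 100% mean blocked vesicle binding to the CD8+ T cells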
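Material: 2C TCR transgenic mouse naive CD8+ T cells, MACS-purified. Also added: QL9-charged Drosophila Ld/ICAM-1/B7-1 vesicles. Timing: binding 1.5 h at 37 °C. Measured by: high-throughput flow cytometry with anti-B7-1 and anti-CD8 staining. Read-out: percent CD8+ FL2 mean versus row control. Controls: Unloaded micro-vesicles (low), QL9 vesicles with 0.7% DMSO (high).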
Keap1-Nrf2 PPI – Keap1-Nrf2 protein-protein interaction inhibitors, primary screen, biochemical, fluorescence polarization, single point. actives 0.15% (n = 340,000). Kelch-like ECH-associated protein 1 (Homo sapiens), Q14145. AID 504523, 2011. Keap1 Kelch-Nrf2 peptide fluorescence polarization, 1536-well. inhibition, % at 9.4 µM; in the data active means inhibition above about 12%;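 further: human Keap1 Kelch domain with fluorescein labeled Nrf2 9mer peptide probe; 0% = neutral control wells and 100% = peptide positive control; higher means more block of Keap1 binding to Nrf2 peptide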
Target sequence (Q14145 whole entry, looked up, the tested form may be a part): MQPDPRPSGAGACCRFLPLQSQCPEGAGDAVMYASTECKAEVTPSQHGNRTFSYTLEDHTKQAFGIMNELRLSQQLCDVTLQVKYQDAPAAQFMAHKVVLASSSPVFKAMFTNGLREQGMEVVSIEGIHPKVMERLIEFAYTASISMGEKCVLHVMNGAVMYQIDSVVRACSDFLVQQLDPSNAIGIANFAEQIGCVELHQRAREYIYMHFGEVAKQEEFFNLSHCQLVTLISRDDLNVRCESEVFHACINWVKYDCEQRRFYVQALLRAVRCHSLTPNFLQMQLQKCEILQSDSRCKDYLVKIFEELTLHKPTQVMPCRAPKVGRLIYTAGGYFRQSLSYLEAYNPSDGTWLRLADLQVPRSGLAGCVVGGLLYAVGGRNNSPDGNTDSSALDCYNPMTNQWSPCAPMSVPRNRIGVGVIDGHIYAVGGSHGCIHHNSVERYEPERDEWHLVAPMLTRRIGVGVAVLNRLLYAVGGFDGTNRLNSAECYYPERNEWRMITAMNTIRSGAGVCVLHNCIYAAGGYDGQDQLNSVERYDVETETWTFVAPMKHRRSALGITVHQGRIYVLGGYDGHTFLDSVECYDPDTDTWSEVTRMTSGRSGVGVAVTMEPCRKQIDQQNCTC
EBV gp42 block – Epstein-Barr virus gp42 inhibitors, primary screen, biochemical, uHTS, fluorescence polarization | Glycoprotein 42 (Epstein-Barr virus (strain AG876)), Q1HVG2 | Fluorescence polarization binding assay, mP read-out | inhibition, % (tested at 21.74 µM) | actives 0.42% (n = 220,000); in the data active means inhibition above about 50%
GRK2 aptamer HTS – compounds blocking aptamer binding on GRK2 – biochemical, human GRK2, bead flow cytometry, HTS, primary screen. Beta-adrenergic receptor kinase 1 (Homo sapiens), P25098. FAM-aptamer displacement from GRK2. inhibition of aptamer binding, % at 10 µM. actives 0.59% (n = 330,000);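 active means inhibition of aptamer binding above 40%, roughly 3 SD of noise, on plates passing a quality check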;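 further: median bead fluorescence of bound FAM aptamer so fluorescent compounds give negative values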
C-LANA FP – inhibitors of KSHV C-LANA binding to DNA, primary screen, biochemical, fluorescence polarization, FAM-LBS DNA, MBP-C-LANA, single point | Kaposi's sarcoma herpesvirus LANA C-terminal domain (residues 932-1162) DNA binding | inhibition, % at 9 µM | actives 0.078% (n = 340,000);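 active means highest replicate inhibition at or above 60% at 9 µM, even if other replicates fall short; inactive means all replicates below 60% inhibition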;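 further: 0% = neutral control wells and 100% = 4 µM acridine orange control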
MEX-5 binding – MEX-5 zinc finger RNA-binding disruptors – biochemical, C. elegans, fluorescence polarization, MLPCN library, primary screen; Zinc finger protein mex-5 (Caenorhabditis elegans), Q9XUB2; activity score (negative = inhibition of binding), % at 10 µM; AID 1832, 2009; MEX-5/FITC-TCR2 RNA binding; stronger effect = lower value; actives 0.38% (n = 300,000);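 active means inhibition past about -25% in most replicates, and total fluorescence under double the plate's negative control median, limit read from the data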;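 further: 0% = DMSO and -100% = 5 µM competing unlabeled TCR2 RNA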
GRK2 inh confirm – GRK2 aptamer-displacing inhibitors, retest, confirmation, biochemical, cherry pick 1, bead flow cytometry; actives 4% (n = 2,000); bead-bound GRK2, FAM-aptamer displacement; AID 504451, 2011; aptamer displacement, % at 10 µM; shares compounds with GRK2 aptamer HTS;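 active means aptamer displacement above 40%, near three times the noise of non-fluorescent compounds, on plates passing quality checks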;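 further: negative values mostly reflect intrinsic compound fluorescence rather than true enhancement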
Aptamer quench 1 – quenches fluorescent RNA aptamer, GRK2 hit artifact | shares compounds with GRK2 aptamer HTS | Fluorescent RNA aptamer beads, quenching, flow cytometry; stronger effect = higher value | fluorescence change (kMESF span), kMESF (concentration not given with the values) | 110 tested, under 10 active | AID 504521;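 active means compounds whose bead fluorescence drops by more than 37 kMESF across the dose range, marking them as dye quenchers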
Aptamer quench SP – aptamer fluorescence quenching in GRK2 counter-screen; shares compounds with GRK2 aptamer HTS; Carboxyfluorescein RNA aptamer on beads, flow cytometry quenching; stronger effect = lower value; fluorescence response (% of DMSO), % at 10 µM; 2,000 tested, under 10 active;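 active means compounds that quench the bead-bound fluorescent RNA probe, cutting fluorescence to under half of the solvent control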;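 further: counterscreen run without GRK2 so only probe quenching by compound is measured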
DNA intercal 2 – DNA intercalator detection, dose response, counter-screen for C-LANA DNA-binding inhibitor project, biochemical, dry powder | 20 tested, under 10 active | shares compounds with C-LANA FP | AC50, µM (top dose mostly 35 µM), for inactives: at the highest dose activity change, negative = inhibition | Acridine orange-DNA displacement, fluorescence polarization;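 active means signal drop with an AC50 no more than ten times the top valid dose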
Keap1 TSA – Keap1 Kelch domain binders by thermal stabilisation, dose response, biophysical, thermal shift, RT-PCR instrument, cherry-pick. shares compounds with Keap1-Nrf2 PPI. delta Tm; stronger effect = higher value. max delta Tm, degrees C. actives 8% (n = 400). AID 651823, 2012; in the data active means max delta Tm above about 0.48 degrees C
Sypro dye melt – Sypro Orange dye melt without protein, dose response, artefact control for Keap1-Nrf2 interaction inhibitor project, biochemical, thermal shift counterscreen, cherry-pick; AID 651858, 2012; Sypro Orange dye-only thermal melt, no protein, delta Tm; top dose 26 µM; delta Tm, degrees C (test concentration not listed); shares compounds with Keap1-Nrf2 PPI; 140 tested, under 10 active;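 active means at highest dose tested, delta Tm positive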
The depositor's hits bear a star. Most compounds without a hit are left out; they make up all but 1.3% or so of the library.

For O=C(O)C1Cc2ccccc2CN1C(=O)COc1ccc(Cl)cc1 (stereo unspecified) the results were T cell HTS 228.0, Keap1-Nrf2 PPI -3.4, EBV gp42 block -8.7, GRK2 aptamer HTS 2.0, C-LANA FP 1.7 and MEX-5 binding 1.6.
CN(C)C(=O)CSc1nc2cc(S(=O)(=O)N3CCOCC3)ccc2o1 was read as T cell HTS inactive, Keap1-Nrf2 PPI 1.7, GRK2 aptamer HTS 0.0 and C-LANA FP 2.0.
O=C(CCCN1C(=O)/C(=C\c2ccco2)SC1=S)Nc1ccc(O)cc1C(=O)O was read as T cell HTS 435.3, Keap1-Nrf2 PPI 28.1*, GRK2 aptamer HTS 45.0*, C-LANA FP 109.0*, MEX-5 binding -17.5, GRK2 inh confirm -18.5, Aptamer quench SP 93.1, Keap1 TSA 0.33 and Sypro dye melt -27.7.
`Cc1ccc(NC(=O)c2cncc(Br)c2)c([N+](=O)[O-])c1` gave T cell HTS 242.8, Keap1-Nrf2 PPI -4.0, EBV gp42 block -9.1, GRK2 aptamer HTS 1.0, C-LANA FP 0.6 and MEX-5 binding -0.9.
For CCOc1ccc2c(c1)c1nnc(SCC(=O)N3CCC(C)CC3)nc1n2C the results were Keap1-Nrf2 PPI -1.7, EBV gp42 block -0.5, C-LANA FP -0.6 and MEX-5 binding 0.2.
For CCOc1ccc(N(CC(=O)Nc2ccc(C)cc2C)S(C)(=O)=O)cc1 the results were T cell HTS 206.4, Keap1-Nrf2 PPI -4.2, GRK2 aptamer HTS 8.0, C-LANA FP 0.2 and MEX-5 binding -1.5.
For CC1=NN(c2cccc(C(=O)O)c2)C(=O)/C1=C\C=C\c1ccco1 the results were T cell HTS 443.1, Keap1-Nrf2 PPI 7.0, EBV gp42 block 17.9, GRK2 aptamer HTS 83.0*, C-LANA FP 91.6*, MEX-5 binding -26.8*, GRK2 inh confirm 59.9*, Aptamer quench 1 9.6, Aptamer quench SP 96.5 and DNA intercal 2 8.6%.

Screens from PubChem BioAssay.
